Measurements as given in ChEMBL document CHEMBL4354843, “Structure-Based Design of a Potent and Selective Covalent Inhibitor for SRC Kinase That Targets a P-Loop Cysteine” (J Med Chem, 2020).

Key:
[1] = tested on: Tyrosine-protein kinase ABL1 (Homo sapiens), P00519 [T315I]; test: Binding affinity to human phosphorylated ABL1 T315I mutant (S229 to K512 residues) expressed in mammalian expression system assessed as residual binding level at 1 uM by Kinomescan method relative to control
How it was run: (§1)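 Active-site-directed KinomeScan competition binding panel covering 468 kinases, compound tested at 1 μM. Each readout is the kinase signal remaining with compound, expressed as a percentage of the DMSO control. […]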

[2] = molecular target: Activin receptor type-1B (Homo sapiens) (UniProt P36896); test: Binding affinity to wild-type human ACVR1B (S187 to I505 residues) expressed in bacterial expression system assessed as residual binding level at 1 uM by Kinomescan method relative to control
How it was run: (§2)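 KinomeScan, an active site-directed competition binding panel of 468 kinases. The test compound was at 1 μM. The readout is remaining kinase binding as a percentage of the DMSO control. Scores above 35% were treated as weak binding and not listed.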

[3] = molecular target: Aurora kinase B (Homo sapiens) (UniProt Q96GD4); test: Binding affinity to wild-type human partial length AURKB (D25 to A303 residues) expressed in mammalian expression system assessed as residual binding level at 1 uM by Kinomescan method relative to control; how it was run: as §2
[4] = molecular target: Serine/threonine-protein kinase 17B (Homo sapiens) (UniProt O94768); test: Binding affinity to wild-type human full length DRAK2 (M1 to C372 residues) expressed in bacterial expression system assessed as residual binding level at 1 uM by Kinomescan method relative to control; how it was run: as §1
Serine/threonine-protein kinase 17B (Homo sapiens), sequence (O94768 whole entry, the tested form may be a part): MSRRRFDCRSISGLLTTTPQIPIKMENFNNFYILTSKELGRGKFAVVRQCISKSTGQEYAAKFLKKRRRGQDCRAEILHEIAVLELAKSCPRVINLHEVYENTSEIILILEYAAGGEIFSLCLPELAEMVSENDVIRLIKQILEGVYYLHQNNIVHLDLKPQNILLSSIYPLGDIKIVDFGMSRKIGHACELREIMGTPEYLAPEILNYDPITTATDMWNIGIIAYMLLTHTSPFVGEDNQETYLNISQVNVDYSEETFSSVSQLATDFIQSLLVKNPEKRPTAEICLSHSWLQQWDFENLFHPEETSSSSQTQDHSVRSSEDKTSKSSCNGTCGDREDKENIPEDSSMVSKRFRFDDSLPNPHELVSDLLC

[5] = tested on: Epidermal growth factor receptor (Homo sapiens), P00533 [UNDEFINED MUTATION]; test: Binding affinity to human partial length EGFR L747-T751del/Sins mutant expressed in bacterial expression system assessed as residual binding level at 1 uM by Kinomescan method relative to control
Epidermal growth factor receptor (Homo sapiens), P00533 [UNDEFINED MUTATION], sequence (P00533 whole entry, looked up, stated change not applied, the tested form may be a part): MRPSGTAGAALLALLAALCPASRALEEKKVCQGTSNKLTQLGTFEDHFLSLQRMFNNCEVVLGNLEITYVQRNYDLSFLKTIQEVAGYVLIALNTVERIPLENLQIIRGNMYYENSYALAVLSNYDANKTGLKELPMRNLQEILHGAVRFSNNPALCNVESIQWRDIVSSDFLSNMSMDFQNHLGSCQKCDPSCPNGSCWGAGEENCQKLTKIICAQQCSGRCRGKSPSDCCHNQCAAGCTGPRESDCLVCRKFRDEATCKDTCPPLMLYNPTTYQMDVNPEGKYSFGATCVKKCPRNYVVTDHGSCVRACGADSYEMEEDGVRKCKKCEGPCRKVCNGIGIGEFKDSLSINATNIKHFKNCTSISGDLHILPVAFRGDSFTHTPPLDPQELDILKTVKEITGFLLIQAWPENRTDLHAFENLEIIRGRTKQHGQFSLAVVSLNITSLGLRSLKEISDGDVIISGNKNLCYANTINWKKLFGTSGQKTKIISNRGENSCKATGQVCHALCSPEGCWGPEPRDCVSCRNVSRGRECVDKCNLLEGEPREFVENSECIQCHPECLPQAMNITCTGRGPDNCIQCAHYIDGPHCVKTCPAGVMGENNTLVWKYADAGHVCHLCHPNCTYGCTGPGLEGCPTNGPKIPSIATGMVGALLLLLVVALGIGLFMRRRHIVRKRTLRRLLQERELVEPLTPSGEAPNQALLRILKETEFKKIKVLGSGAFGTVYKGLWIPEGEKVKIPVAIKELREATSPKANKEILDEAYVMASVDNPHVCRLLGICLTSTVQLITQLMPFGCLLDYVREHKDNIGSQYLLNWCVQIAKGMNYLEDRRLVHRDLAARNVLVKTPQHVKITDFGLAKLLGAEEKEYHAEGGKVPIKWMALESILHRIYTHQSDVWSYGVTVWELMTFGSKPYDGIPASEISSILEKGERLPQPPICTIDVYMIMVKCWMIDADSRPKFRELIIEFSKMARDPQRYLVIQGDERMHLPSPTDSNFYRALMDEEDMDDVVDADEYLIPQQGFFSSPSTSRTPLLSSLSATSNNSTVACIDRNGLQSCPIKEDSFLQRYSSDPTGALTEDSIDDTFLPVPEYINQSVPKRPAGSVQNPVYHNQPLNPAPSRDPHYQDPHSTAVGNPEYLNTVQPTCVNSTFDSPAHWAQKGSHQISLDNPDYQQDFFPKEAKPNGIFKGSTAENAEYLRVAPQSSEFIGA
How it was run: (§3)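 KinomeScan active site-directed competition binding panel (468 kinases), compound tested at 1 μM. Result expressed as remaining kinase signal versus DMSO control (percent of control).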

[6] = tested on: Epidermal growth factor receptor (Homo sapiens), P00533 [UNDEFINED MUTATION]; test: Binding affinity to human partial length EGFR S752-I759del mutant expressed in bacterial expression system assessed as residual binding level at 1 uM by Kinomescan method relative to control; how it was run: as §3
[7] = tested on: Receptor-type tyrosine-protein kinase FLT3 (Homo sapiens), P36888 [K663Q]; test: Binding affinity to human partial length FLT3 K663Q mutant (V592 to Y969 residues) expressed in bacterial expression system assessed as residual binding level at 1 uM by Kinomescan method relative to control; how it was run: as §3
[8] = molecular target: Inhibitor of nuclear factor kappa-B kinase subunit alpha (Homo sapiens) (UniProt O15111); test: Binding affinity to wild-type human full length IKK-alpha (M1 to E745 residues) expressed in mammalian expression system assessed as residual binding level at 1 uM by Kinomescan method relative to control; how it was run: as §1
[9] = molecular target: Myosin light chain kinase, smooth muscle (Homo sapiens) (UniProt Q15746); test: Binding affinity to wild-type human full length MYLK (M854 to E1845 residues) expressed in mammalian expression system assessed as residual binding level at 1 uM by Kinomescan method relative to control
How it was run: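 Active-site-directed competition binding panel (KinomeScan) covering 468 kinases. Test agent was screened at 1 μM. The read-out is the remaining kinase signal expressed relative to a DMSO control. Scores above 35%, taken as weak binding, were not reported.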

[10] = molecular target: Serine/threonine-protein kinase Nek5 (Homo sapiens) (UniProt Q6P3R8); test: Binding affinity to wild-type human partial length NEK5 (M1 to M279 residues) expressed in bacterial expression system assessed as residual binding level at 1 uM by Kinomescan method relative to control
Serine/threonine-protein kinase Nek5 (Homo sapiens), sequence (Q6P3R8 whole entry, the tested form may be a part): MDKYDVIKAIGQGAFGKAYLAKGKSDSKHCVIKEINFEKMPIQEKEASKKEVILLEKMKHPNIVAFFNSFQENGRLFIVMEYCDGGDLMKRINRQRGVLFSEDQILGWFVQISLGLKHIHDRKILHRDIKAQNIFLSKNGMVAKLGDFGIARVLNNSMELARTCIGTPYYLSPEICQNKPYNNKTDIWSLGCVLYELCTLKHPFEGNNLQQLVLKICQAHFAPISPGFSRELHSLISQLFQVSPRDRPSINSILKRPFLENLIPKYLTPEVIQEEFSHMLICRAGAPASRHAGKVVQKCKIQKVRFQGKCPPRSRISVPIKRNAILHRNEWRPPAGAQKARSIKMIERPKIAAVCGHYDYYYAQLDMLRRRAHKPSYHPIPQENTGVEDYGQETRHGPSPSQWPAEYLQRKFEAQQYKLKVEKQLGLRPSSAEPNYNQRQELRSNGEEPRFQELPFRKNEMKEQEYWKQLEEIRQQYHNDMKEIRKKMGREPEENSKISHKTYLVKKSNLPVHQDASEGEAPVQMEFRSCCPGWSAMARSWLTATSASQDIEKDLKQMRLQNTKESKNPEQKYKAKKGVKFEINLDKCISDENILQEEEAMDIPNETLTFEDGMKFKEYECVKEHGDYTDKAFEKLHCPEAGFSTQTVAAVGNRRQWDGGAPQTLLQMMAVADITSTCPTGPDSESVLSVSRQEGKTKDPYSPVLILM

[11] = molecular target: Calcium-dependent protein kinase 1 (Plasmodium falciparum) (UniProt P62344); test: Binding affinity to wild-type Plasmodium falciparum full length CDPK1 (M1 to S524 residues) expressed in mammalian expression system assessed as residual binding level at 1 uM by Kinomescan method relative to control; how it was run: as §2
[12] = molecular target: Phosphatidylinositol 4,5-bisphosphate 3-kinase catalytic subunit alpha isoform (Homo sapiens) (UniProt P42336); test: Binding affinity to wild-type human partial length PIK3CA (R108 to N1068 residues) expressed in mammalian expression system assessed as residual binding level at 1 uM by Kinomescan method relative to control
[13] = molecular target: Serine/threonine-protein kinase N1 (Homo sapiens) (UniProt Q16512); test: Binding affinity to wild-type human partial length PKN1 (E598 to C948 residues) expressed in bacterial expression system assessed as residual binding level at 1 uM by Kinomescan method relative to control
How it was run: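 Active-site-directed competition binding panel of 468 kinases (KinomeScan), compound at 1 μM. The read-out is kinase remaining bound, given as a percentage of the DMSO control. […]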

[14] = molecular target: Serine/threonine-protein kinase PLK4 (Homo sapiens) (UniProt O00444); test: Binding affinity to wild-type human partial length PLK4 (M1 to S273 residues) expressed in mammalian expression system assessed as residual binding level at 1 uM by Kinomescan method relative to control
Serine/threonine-protein kinase PLK4 (Homo sapiens), sequence (O00444 whole entry, the tested form may be a part): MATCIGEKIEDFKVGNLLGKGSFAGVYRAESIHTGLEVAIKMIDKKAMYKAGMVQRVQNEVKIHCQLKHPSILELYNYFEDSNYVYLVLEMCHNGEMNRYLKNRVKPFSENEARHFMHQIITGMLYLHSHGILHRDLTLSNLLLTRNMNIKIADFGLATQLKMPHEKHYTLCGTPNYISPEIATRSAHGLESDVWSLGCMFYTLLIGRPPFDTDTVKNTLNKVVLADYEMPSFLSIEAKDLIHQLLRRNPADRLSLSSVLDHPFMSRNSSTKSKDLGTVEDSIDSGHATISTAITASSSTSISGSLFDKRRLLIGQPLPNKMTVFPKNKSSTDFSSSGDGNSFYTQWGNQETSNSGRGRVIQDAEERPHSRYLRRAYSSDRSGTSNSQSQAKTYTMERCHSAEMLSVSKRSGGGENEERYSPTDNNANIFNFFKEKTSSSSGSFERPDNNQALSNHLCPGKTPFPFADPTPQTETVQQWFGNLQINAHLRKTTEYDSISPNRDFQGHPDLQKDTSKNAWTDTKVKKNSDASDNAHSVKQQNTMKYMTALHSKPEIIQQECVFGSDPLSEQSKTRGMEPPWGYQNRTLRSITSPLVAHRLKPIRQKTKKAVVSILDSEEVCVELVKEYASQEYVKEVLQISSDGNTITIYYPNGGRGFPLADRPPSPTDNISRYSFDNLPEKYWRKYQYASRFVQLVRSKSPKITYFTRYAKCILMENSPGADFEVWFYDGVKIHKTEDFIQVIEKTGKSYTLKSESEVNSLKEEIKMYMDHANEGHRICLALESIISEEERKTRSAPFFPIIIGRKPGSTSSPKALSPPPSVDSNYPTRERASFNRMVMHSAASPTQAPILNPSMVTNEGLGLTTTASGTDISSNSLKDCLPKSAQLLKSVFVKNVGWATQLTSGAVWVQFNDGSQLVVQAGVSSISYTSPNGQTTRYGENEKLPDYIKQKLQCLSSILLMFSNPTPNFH

[15] = molecular target: Tyrosine-protein kinase Srms (Homo sapiens) (UniProt Q9H3Y6); test: Binding affinity to wild-type human partial length SRMS (L208 to P488 residues) expressed in mammalian expression system assessed as residual binding level at 1 uM by Kinomescan method relative to control
Tyrosine-protein kinase Srms (Homo sapiens), sequence (Q9H3Y6 whole entry, the tested form may be a part): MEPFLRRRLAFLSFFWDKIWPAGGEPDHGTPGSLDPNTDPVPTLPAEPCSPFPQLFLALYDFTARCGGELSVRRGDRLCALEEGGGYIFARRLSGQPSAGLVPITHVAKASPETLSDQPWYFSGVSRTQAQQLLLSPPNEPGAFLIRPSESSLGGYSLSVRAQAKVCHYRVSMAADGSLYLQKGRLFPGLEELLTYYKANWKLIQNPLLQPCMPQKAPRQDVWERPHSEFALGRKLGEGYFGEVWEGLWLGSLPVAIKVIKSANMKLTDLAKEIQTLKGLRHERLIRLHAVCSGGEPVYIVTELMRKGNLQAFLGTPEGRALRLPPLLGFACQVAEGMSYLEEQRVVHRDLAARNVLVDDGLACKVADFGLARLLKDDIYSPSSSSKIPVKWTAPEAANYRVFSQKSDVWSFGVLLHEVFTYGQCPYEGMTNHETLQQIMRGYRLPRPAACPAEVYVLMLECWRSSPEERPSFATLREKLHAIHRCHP

[16] = molecular target: SRSF protein kinase 1 (Homo sapiens) (UniProt Q96SB4); test: Binding affinity to wild-type human full length SRPK1 (M1 to S655 residues) expressed in bacterial expression system assessed as residual binding level at 1 uM by Kinomescan method relative to control
How it was run: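 Active site-directed binding assay (KinomeScan) run across a 468-kinase panel, with the test compound at 1 μM. The read-out is the remaining kinase signal in the presence of compound, expressed as a percentage of the DMSO control. Scores above 35% were taken as weak binding and were not reported.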

[17] = molecular target: Tyrosine-protein kinase receptor TYRO3 (Homo sapiens) (UniProt Q06418); test: Binding affinity to wild-type human partial length TYRO3 (S497 to T814 residues) expressed in bacterial expression system assessed as residual binding level at 1 uM by Kinomescan method relative to control
[18] = molecular target: Serine/threonine-protein kinase ULK1 (Homo sapiens) (UniProt O75385); test: Binding affinity to wild-type human partial length ULK1 (M1 to T309 residues) expressed in mammalian expression system assessed as residual binding level at 1 uM by Kinomescan method relative to control
[19] = molecular target: Vascular endothelial growth factor receptor 2 (Homo sapiens) (UniProt P35968); test: Binding affinity to wild-type human partial length VEGFR2 (R787 to P1253 residues) expressed in mammalian expression system assessed as residual binding level at 1 uM by Kinomescan method relative to control
Vascular endothelial growth factor receptor 2 (Homo sapiens), sequence (P35968 whole entry, the tested form may be a part): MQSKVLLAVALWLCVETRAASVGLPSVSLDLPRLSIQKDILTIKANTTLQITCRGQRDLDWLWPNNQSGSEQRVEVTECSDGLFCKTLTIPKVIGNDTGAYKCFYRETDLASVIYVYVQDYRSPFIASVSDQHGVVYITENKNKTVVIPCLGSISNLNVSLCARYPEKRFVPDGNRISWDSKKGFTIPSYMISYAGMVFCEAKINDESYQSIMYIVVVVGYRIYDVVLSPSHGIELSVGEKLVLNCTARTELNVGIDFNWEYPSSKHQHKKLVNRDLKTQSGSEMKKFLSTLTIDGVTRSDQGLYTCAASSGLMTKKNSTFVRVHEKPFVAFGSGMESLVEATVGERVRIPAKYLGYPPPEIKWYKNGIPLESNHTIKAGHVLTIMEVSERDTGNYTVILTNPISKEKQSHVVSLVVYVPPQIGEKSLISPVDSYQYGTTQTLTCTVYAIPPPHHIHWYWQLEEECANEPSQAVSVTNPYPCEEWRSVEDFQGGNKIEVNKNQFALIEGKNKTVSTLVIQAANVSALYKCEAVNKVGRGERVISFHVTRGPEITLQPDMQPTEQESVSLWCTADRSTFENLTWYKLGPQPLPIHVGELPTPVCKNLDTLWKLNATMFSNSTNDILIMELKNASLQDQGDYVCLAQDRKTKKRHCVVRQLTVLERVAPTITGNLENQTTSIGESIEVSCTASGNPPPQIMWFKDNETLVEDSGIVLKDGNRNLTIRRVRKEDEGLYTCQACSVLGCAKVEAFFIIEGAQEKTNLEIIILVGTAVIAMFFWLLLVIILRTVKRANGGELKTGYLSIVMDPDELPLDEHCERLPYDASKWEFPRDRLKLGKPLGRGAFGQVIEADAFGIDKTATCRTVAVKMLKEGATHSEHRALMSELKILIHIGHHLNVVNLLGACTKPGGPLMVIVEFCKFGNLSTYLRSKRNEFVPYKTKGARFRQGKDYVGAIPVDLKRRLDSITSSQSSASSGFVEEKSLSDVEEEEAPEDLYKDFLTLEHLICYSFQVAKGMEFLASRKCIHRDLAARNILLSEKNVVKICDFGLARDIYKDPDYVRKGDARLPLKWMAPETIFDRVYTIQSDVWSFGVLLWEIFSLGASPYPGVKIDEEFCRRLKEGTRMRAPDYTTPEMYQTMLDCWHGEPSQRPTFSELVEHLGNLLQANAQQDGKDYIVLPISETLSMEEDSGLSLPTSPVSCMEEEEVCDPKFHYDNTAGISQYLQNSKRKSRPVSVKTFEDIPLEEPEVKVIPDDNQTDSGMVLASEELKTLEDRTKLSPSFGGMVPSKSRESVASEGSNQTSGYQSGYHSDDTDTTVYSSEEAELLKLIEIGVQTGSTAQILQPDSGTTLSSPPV
How it was run: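 Active site-directed competition binding panel (KinomeScan, 468 kinases). Test compound at 1 μM. Read-out is kinase binding remaining versus DMSO control, expressed as percent of control. Scores above 35% are treated as weak binding.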

`C=CC(=O)Nc1ccccc1Nc1nc(Nc2ccc(N3CCN(C)CC3)cc2)ncc1C(=O)Nc1c(C)cccc1Cl` showed an Activity [1] of 100%, an Activity [2] of 93% and an Activity [3] of 79%. For the same compound, the Activity [4] was 100%, the Activity [5] was 73% and the Activity [6] was 92%. The Activity [7] was 100%, the Activity [8] was 100% and the Activity [9] was 100%. The Activity [10] was 100%, the Activity [11] was 72% and the Activity [12] was 100%. It also gave an Activity [13] of 83%, an Activity [14] of 92% and an Activity [15] of 87%. The Activity [16] was 100%, the Activity [17] was 89% and the Activity [18] was 100%. It also gave an Activity [19] of 94%.
